Test results taken from ChEMBL document CHEMBL4265950, “Discovery of furyl/thienyl β-carboline derivatives as potent and selective PDE5 inhibitors with excellent vasorelaxant effect” (Eur J Med Chem, 2018).

What was measured:
[1] = target: T1, cGMP-specific 3',5'-cyclic phosphodiesterase (Homo sapiens, UniProt O76074); assay: Inhibition of full length recombinant human N-terminal GST-tagged PDE5A1 expressed in baculovirus infected sf9 cells at 100 nM using FAM-cyclic-3',5-GMP as substrate after 1 hr by fluorescence polarization assay relative to control
Summary of the method: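 Single-point test at 100 nM, reported as percent inhibition. Human PDE5 at 15 ng/mL with 100 nM FAM-cGMP in MOPS pH 7.5 buffer (MgCl2, EDTA, BSA, DTT), 1% DMSO final, 60 min at 25 °C. Binding agent added for 1 h, then fluorescence polarization read at […] nm.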

[2] = target: T1, cGMP-specific 3',5'-cyclic phosphodiesterase; assay: Inhibition of full length recombinant human N-terminal GST-tagged PDE5A1 expressed in baculovirus infected sf9 cells using FAM-cyclic-3',5-GMP as substrate after 1 hr by fluorescence polarization assay
Homo sapiens [3] = species on record: Homo sapiens; assay: Selectivity index, ratio of IC50 for inhibition of full length recombinant human N-terminal GST-tagged PDE6C expressed in baculovirus infected sf9 cells to IC50 for inhibition of full length recombinant human N-terminal GST-tagged PDE5A1 expressed in baculovirus infected sf9 cells
[4] = target: cGMP-dependent 3',5'-cyclic phosphodiesterase (Homo sapiens, UniProt O00408); assay: Inhibition of recombinant human N-terminal FLAG-tagged PDE2A (2 to 941 residues) expressed in baculovirus infected sf9 cells using FAM-cyclic-3',5-AMP as substrate after 1 hr by fluorescence polarization assay
cGMP-dependent 3',5'-cyclic phosphodiesterase, sequence (O00408 whole entry, the tested form may be a part, canonical isoform): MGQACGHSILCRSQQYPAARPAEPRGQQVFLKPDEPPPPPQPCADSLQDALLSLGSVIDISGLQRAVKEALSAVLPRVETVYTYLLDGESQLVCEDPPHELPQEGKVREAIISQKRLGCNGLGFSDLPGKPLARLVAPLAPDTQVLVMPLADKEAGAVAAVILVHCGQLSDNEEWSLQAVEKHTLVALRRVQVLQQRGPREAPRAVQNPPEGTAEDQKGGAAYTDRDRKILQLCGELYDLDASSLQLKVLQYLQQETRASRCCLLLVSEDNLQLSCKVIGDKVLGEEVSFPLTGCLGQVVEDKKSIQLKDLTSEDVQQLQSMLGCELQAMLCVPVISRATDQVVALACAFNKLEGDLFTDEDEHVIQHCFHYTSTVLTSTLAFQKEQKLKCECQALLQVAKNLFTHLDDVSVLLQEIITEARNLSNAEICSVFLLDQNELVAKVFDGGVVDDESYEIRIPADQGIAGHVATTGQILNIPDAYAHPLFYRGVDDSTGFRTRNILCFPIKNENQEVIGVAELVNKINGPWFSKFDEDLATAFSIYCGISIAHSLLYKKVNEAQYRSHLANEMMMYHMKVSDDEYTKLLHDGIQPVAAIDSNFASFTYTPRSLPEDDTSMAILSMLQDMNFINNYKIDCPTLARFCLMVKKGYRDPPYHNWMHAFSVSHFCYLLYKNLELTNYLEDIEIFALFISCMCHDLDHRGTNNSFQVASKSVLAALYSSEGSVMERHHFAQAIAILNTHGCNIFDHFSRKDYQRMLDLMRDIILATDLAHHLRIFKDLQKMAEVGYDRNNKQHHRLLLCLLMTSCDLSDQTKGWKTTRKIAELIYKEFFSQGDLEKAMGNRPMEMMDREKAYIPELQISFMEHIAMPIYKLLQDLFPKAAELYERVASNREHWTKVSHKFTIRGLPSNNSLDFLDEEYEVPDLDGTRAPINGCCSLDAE
Summary of the method: (§1)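 Fluorescence polarization assay run at 25 °C for 60 min in 40 mM MOPS pH 7.5, 0.5 mM EDTA, 15 mM MgCl2, 0.15 mg/mL BSA, 1 mM DTT, 0.05% ProClin 200. Contained 15 ng/mL PDE isoform and 100 nM FAM-cGMP or FAM-cAMP according to isoform, with 1% DMSO final. Binding agent added for 1 h at 25 °C; read at […] nm. IC50 from normalized nonlinear dose-response fit.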

[5] = target: cGMP-inhibited 3',5'-cyclic phosphodiesterase 3B (Homo sapiens, UniProt Q13370); assay: Inhibition of recombinant human N-terminal GST-tagged PDE3B (592 to end residues) expressed in baculovirus infected sf9 cells using FAM-cyclic-3',5-AMP as substrate after 1 hr by fluorescence polarization assay; summary of the method: as §1
cGMP-inhibited 3',5'-cyclic phosphodiesterase 3B, sequence (Q13370 whole entry): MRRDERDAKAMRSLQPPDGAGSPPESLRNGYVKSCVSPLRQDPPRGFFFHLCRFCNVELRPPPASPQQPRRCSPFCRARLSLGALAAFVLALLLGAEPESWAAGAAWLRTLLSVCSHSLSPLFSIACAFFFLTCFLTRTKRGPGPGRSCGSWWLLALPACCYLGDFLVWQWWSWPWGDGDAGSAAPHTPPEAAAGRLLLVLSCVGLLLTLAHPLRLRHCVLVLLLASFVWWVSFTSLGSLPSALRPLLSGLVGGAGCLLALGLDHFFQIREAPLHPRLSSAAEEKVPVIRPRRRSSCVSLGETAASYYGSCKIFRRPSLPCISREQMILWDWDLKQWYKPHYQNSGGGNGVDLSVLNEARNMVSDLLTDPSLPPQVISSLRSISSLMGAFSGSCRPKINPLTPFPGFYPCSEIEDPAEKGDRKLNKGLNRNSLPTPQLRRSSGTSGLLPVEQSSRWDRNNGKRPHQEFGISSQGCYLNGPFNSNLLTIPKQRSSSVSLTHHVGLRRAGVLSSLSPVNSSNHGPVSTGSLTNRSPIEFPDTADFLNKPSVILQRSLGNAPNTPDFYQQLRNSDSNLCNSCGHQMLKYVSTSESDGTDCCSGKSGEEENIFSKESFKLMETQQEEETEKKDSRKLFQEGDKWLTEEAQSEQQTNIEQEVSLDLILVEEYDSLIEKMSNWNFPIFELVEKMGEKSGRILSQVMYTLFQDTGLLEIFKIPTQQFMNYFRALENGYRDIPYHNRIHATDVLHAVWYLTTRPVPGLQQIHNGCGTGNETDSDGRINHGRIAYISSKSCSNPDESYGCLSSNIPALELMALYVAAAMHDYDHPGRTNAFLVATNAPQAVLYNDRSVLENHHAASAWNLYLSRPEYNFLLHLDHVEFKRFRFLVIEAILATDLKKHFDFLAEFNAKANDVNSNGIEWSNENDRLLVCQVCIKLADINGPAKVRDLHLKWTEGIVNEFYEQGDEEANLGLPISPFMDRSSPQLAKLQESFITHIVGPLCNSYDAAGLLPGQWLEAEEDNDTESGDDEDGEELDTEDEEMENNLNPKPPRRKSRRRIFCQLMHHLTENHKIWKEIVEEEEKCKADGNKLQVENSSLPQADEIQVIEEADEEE

[6] = target: 3',5'-cyclic-AMP phosphodiesterase 4A (Homo sapiens, UniProt P27815); assay: Inhibition of full length recombinant human N-terminal GST-tagged PDE4A1A expressed in baculovirus infected sf9 cells using FAM-cyclic-3',5-AMP as substrate after 1 hr by fluorescence polarization assay
[7] = target: Dual 3',5'-cyclic-AMP and -GMP phosphodiesterase 11A (Homo sapiens, UniProt Q9HCR9); assay: Inhibition of full length recombinant human N-terminal GST-tagged PDE11A4 expressed in baculovirus infected sf9 cells using FAM-cyclic-3',5-AMP as substrate after 1 hr by fluorescence polarization assay
Dual 3',5'-cyclic-AMP and -GMP phosphodiesterase 11A, sequence (Q9HCR9 whole entry): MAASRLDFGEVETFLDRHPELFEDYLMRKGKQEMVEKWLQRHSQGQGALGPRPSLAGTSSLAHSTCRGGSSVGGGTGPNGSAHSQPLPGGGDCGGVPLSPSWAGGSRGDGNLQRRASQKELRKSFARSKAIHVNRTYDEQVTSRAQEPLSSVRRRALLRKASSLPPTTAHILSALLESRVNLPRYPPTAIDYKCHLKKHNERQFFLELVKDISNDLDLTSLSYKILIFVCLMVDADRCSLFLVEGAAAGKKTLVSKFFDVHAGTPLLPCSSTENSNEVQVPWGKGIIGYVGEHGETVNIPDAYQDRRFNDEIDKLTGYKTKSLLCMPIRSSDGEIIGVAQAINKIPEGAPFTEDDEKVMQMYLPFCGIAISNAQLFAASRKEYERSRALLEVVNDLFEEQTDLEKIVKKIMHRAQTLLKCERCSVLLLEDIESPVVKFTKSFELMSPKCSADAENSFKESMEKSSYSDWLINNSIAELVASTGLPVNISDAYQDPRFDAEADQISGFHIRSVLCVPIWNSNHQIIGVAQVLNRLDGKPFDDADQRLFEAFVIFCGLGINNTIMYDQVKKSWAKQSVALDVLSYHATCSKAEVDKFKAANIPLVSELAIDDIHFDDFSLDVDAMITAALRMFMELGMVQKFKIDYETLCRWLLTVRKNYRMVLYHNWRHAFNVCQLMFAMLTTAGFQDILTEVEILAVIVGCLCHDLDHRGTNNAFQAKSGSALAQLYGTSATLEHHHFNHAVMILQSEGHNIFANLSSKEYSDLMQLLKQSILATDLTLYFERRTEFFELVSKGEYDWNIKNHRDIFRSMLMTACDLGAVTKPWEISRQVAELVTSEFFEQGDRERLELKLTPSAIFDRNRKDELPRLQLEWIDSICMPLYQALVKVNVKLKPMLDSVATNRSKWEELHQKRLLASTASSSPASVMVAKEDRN

[8] = target: Dual specificity calcium/calmodulin-dependent 3',5'-cyclic nucleotide phosphodiesterase 1A (Homo sapiens, UniProt P54750); assay: Inhibition of full length recombinant human N-terminal GST-tagged PDE1A expressed in baculovirus infected sf9 cells using FAM-cyclic-3',5-AMP as substrate after 1 hr by fluorescence polarization assay; summary of the method: as §1
Dual specificity calcium/calmodulin-dependent 3',5'-cyclic nucleotide phosphodiesterase 1A, sequence (P54750 whole entry): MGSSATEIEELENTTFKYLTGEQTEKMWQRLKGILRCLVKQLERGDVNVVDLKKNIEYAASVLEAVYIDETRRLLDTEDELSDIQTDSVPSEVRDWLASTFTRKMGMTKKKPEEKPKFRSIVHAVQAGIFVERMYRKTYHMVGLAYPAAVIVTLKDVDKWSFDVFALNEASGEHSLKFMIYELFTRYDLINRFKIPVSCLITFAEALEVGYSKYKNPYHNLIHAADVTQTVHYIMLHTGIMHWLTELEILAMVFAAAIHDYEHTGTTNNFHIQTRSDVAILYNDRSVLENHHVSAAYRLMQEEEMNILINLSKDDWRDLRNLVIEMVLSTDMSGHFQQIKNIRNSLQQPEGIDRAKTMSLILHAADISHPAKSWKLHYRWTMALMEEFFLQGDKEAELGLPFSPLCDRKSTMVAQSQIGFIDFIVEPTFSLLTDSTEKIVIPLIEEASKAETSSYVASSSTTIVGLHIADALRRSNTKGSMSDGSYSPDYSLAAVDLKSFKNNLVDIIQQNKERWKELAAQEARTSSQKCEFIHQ

[9] = target: Cone cGMP-specific 3',5'-cyclic phosphodiesterase subunit alpha' (Homo sapiens, UniProt P51160); assay: Inhibition of full length recombinant human N-terminal GST-tagged PDE6C expressed in baculovirus infected sf9 cells using […] as substrate after 1 hr by fluorescence polarization assay
Cone cGMP-specific 3',5'-cyclic phosphodiesterase subunit alpha', sequence (P51160 whole entry): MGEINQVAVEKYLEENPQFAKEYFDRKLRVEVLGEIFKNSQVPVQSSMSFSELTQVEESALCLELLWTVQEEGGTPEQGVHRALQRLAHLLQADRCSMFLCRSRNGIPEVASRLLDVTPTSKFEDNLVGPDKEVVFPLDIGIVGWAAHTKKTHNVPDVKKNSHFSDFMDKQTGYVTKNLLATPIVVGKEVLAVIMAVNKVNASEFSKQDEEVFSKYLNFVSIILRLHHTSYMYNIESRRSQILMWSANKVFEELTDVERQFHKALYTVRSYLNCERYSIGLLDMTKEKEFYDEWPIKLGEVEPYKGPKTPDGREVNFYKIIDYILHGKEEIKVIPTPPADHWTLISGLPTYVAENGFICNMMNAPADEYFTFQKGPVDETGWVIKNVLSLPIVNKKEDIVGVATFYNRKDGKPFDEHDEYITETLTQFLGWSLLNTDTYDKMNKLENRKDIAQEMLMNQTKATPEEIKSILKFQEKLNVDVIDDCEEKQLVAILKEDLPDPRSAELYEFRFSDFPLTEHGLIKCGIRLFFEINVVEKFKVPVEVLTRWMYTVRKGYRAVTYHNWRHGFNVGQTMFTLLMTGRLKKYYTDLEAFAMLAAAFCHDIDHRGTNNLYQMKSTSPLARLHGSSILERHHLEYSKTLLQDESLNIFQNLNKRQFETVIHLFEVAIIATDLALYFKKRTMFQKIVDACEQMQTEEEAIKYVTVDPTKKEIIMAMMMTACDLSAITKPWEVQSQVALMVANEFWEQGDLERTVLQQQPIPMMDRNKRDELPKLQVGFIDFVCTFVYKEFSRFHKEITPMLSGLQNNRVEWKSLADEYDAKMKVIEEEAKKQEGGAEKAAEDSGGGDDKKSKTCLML

Homo sapiens [10] = species on record: Homo sapiens; assay: Selectivity index, ratio of IC50 for inhibition of full length recombinant human N-terminal GST-tagged PDE11A4 expressed in baculovirus infected sf9 cells to IC50 for inhibition of full length recombinant human N-terminal GST-tagged PDE5A1 expressed in baculovirus infected sf9 cells

Row | inhibition [1] [%] | IC50 [2] [nM] | SMILES | other results
1 | 35.9 | – | CCCCN1C(=O)[C@@H]2Cc3c([nH]c4ccccc34)[C@H](c3ccc(CC)s3)N2C1=O | –
2 | 39.1 | – | CCc1ccc([C@H]2c3[nH]c4ccccc4c3C[C@@H]3C(=O)N(C)CC(=O)N23)o1 | –
3 | 21.1 | – | CCc1ccc(C(=O)c2[nH]c3ccccc3c2C[C@H]2NC(=O)CN(C)C2=O)s1 | –
4 | 72.7 | 61 | CCc1ccc([C@@H]2c3[nH]c4ccccc4c3C[C@H]3C(=O)N(C)CC(=O)N23)s1 | –
5 | 23.3 | – | CCc1ccc(C(=O)c2[nH]c3ccccc3c2C[C@@H]2NC(=O)CN(C)C2=O)s1 | –
6 | 45.8 | 155 | CCc1ccc([C@H]2c3[nH]c4ccccc4c3C[C@@H]3C(=O)N(CC)C(=O)N23)s1 | –
7 | 24.7 | – | CCc1ccc(C(=O)c2[nH]c3ccccc3c2CCNc2ncc(-c3ccc(OC)c(OC)c3)cn2)s1 | –
8 | 1.7 | – | Cc1cc(C(=O)c2[nH]c3ccccc3c2CCNc2ccc(-c3ccccn3)cn2)sc1C | –
9 | 39.8 | – | CN1CC(=O)N2[C@@H](c3ccc(Br)s3)c3[nH]c4ccccc4c3C[C@@H]2C1=O | –
10 | 89.5 | 36.9 | Cc1ccc([C@@H]2c3[nH]c4ccccc4c3C[C@@H]3C(=O)N(C)CC(=O)N23)o1 | –
11 | 23.2 | – | Cc1ccc(C2c3[nH]c4ccccc4c3CCN2c2ccc(-c3ccccn3)cn2)o1 (centres undefined) | –
12 | 39.2 | – | CCc1ccc(C2c3[nH]c4ccccc4c3CCN2c2ccc(-c3ccccn3)cn2)o1 (centres undefined) | –
13 | 79.4 | 30.3 | CCCCN1C(=O)[C@@H]2Cc3c([nH]c4ccccc34)[C@@H](c3ccc(CC)s3)N2C1=O | Ratio IC50 (Homo sapiens [3]): 4; IC50 [4]: > 20000 nM; IC50 [5]: > 20000 nM; IC50 [6]: > 10000 nM; IC50 [7]: > 1000 nM; IC50 [8]: > 20000 nM; IC50 [9]: 107 nM; Ratio IC50 (Homo sapiens [10]): > 33
14 | 69.4 | 39.7 | CCc1ccc(C2c3[nH]c4ccccc4c3C(=O)CN2c2ncc(-c3ccc(OC)c(OC)c3)cn2)s1 (centres undefined) | Ratio IC50 (Homo sapiens [3]): 6; IC50 [7]: 153 nM; IC50 [9]: 253 nM; Ratio IC50 (Homo sapiens [10]): 4
15 | 16.1 | – | CCc1ccc(C(=O)c2[nH]c3ccccc3c2CCNc2ccc(-c3ccccn3)cn2)o1 | –
16 | 21.2 | – | Cc1cc(C2c3[nH]c4ccccc4c3CCN2c2ccc(-c3ccccn3)cn2)sc1C (centres undefined) | –
17 | 66.7 | 50.2 | Cc1ccsc1[C@@H]1c2[nH]c3ccccc3c2C[C@@H]2C(=O)N(C)CC(=O)N12 | –
18 | 35.2 | – | CN1CC(=O)N2[C@@H](c3ccco3)c3[nH]c4ccccc4c3C[C@@H]2C1=O | –
19 | 83.6 | 27.6 | CCc1ccc([C@H]2c3[nH]c4ccccc4c3C[C@@H]3C(=O)N(CC)C(=O)N23)o1 | Ratio IC50 (Homo sapiens [3]): 0.4; IC50 [4]: > 20000 nM; IC50 [5]: > 20000 nM; IC50 [6]: > 10000 nM; IC50 [7]: 802 nM; IC50 [8]: > 20000 nM; IC50 [9]: 10 nM; Ratio IC50 (Homo sapiens [10]): 29
20 | 20.4 | – | Cc1ccc(C(=O)c2[nH]c3ccccc3c2CCNc2ccc(-c3ccccn3)cn2)s1 | –
21 | 69 | 56.4 | CCc1ccc([C@H]2c3[nH]c4ccccc4c3C[C@H]3C(=O)N(C)CC(=O)N23)o1 | –
22 | 47.6 | 177 | CCc1ccc(C2c3[nH]c4ccccc4c3CCN2c2ncc(-c3ccc(OC)c(OC)c3)cn2)o1 (centres undefined) | –
23 | 23.7 | – | Cc1ccc(C(=O)c2[nH]c3ccccc3c2CCNc2ccc(-c3ccccn3)cn2)o1 | –
24 | 40.5 | – | Cc1ccc([C@H]2c3[nH]c4ccccc4c3C[C@@H]3C(=O)N(C)CC(=O)N23)o1 | –
25 | 41.6 | – | CN1CC(=O)N2[C@@H](c3sccc3Br)c3[nH]c4ccccc4c3C[C@@H]2C1=O | –
26 | 41.1 | – | CCc1ccc([C@@H]2c3[nH]c4ccccc4c3C[C@H]3C(=O)N(C)CC(=O)N23)o1 | –
27 | 57.4 | 97.5 | Cc1ccsc1[C@H]1c2[nH]c3ccccc3c2C[C@@H]2C(=O)N(C)CC(=O)N12 | –

Row | inhibition [1] [%] | IC50 [2] [nM] | SMILES | other results
28 | 28 | – | CCCc1ccc(C2c3[nH]c4ccccc4c3CCN2c2ccc(-c3ccccn3)cn2)s1 (centres undefined) | –
29 | 43.9 | – | CCc1ccc(C2c3[nH]c4ccccc4c3CCN2C(=O)/C=C/c2ccc(C(=O)OC)cc2)s1 (centres undefined) | –
30 | 17.7 | – | O=C(c1cc2ccccc2o1)c1[nH]c2ccccc2c1CCNc1ccc(-c2ccccn2)cn1 | –
31 | 41.3 | – | CCNC(=O)N1[C@H](c2ccc(CC)s2)c2[nH]c3ccccc3c2C[C@@H]1C(=O)OC | –
32 | 17.5 | – | COc1cccc2cc(C3c4[nH]c5ccccc5c4CCN3c3ccc(-c4ccccn4)cn3)oc12 (centres undefined) | –
33 | 47.4 | 235 | CCc1ccc(C2c3[nH]c4ccccc4c3CCN2C(=O)/C=C/c2ccc(C(=O)O)cc2)s1 (centres undefined) | –
34 | 40.2 | – | Cc1ccc([C@H]2c3[nH]c4ccccc4c3C[C@@H]3C(=O)N(C)CC(=O)N23)s1 | –
35 | 29.1 | – | CCc1ccc(C(=O)c2[nH]c3ccccc3c2CCNc2ncc(-c3ccc(OC)c(OC)c3)cn2)o1 | –
36 | 76.2 | 36.4 | CCCCN1C(=O)[C@H]2Cc3c([nH]c4ccccc34)[C@@H](c3ccc(CC)s3)N2C1=O | Ratio IC50 (Homo sapiens [3]): > 27; IC50 [4]: > 20000 nM; IC50 [5]: > 20000 nM; IC50 [6]: > 10000 nM; IC50 [7]: 386 nM; IC50 [8]: > 20000 nM; IC50 [9]: > 1000 nM; Ratio IC50 (Homo sapiens [10]): 10
37 | 38.1 | – | Cc1ccc(C2c3[nH]c4ccccc4c3CCN2c2ccc(-c3ccccn3)cn2)s1 (centres undefined) | –
38 | 27.6 | – | CCc1ccc(C2c3[nH]c4ccccc4c3CCN2c2ncc(-c3ccc(OC)c(OC)c3)cn2)s1 (centres undefined) | –
39 | 76.1 | 21.4 | CCN1C(=O)[C@@H]2Cc3c([nH]c4ccccc34)[C@@H](c3sccc3C)N2C1=O | Ratio IC50 (Homo sapiens [3]): 0.6; IC50 [4]: > 20000 nM; IC50 [5]: > 20000 nM; IC50 [6]: > 10000 nM; IC50 [7]: 155 nM; IC50 [8]: > 20000 nM; IC50 [9]: 13 nM; Ratio IC50 (Homo sapiens [10]): 7
40 | 48.1 | – | CN1CC(=O)N2[C@H](c3ccco3)c3[nH]c4ccccc4c3C[C@@H]2C1=O | –
41 | 15.2 | – | c1ccc(-c2ccc(N3CCc4c([nH]c5ccccc45)C3c3cc4ccccc4o3)nc2)nc1 (centres undefined) | –
42 | 44.1 | 383 | CCc1ccc([C@H]2c3[nH]c4ccccc4c3C[C@H]3C(=O)N(CC)C(=O)N23)s1 | –
43 | 38.8 | – | CCc1ccc([C@H]2c3[nH]c4ccccc4c3C[C@@H]3C(=O)N(C)CC(=O)N23)s1 | –
44 | 27.3 | – | CCc1ccc(C(=O)c2[nH]c3ccccc3c2C[C@@H]2NC(=O)N(CC)C2=O)s1 | –
45 | 67.2 | 80.2 | CN1CC(=O)N2[C@H](c3sccc3Br)c3[nH]c4ccccc4c3C[C@@H]2C1=O | –
46 | 18.3 | – | CCCc1ccc(C(=O)c2[nH]c3ccccc3c2CCNc2ccc(-c3ccccn3)cn2)s1 | –
47 | 27.7 | – | CCN1C(=O)[C@@H]2Cc3c([nH]c4ccccc34)[C@H](c3sccc3C)N2C1=O | –
48 | 33.7 | – | CCc1ccc(C2c3[nH]c4ccccc4c3CCN2C(=O)/C=C/c2cccc(Br)c2)s1 (centres undefined) | –
49 | 23.9 | – | COc1cccc2cc(C(=O)c3[nH]c4ccccc4c3CCNc3ccc(-c4ccccn4)cn3)oc12 | –
50 | 62.2 | 81.2 | CCc1ccc([C@H]2c3[nH]c4ccccc4c3C[C@H]3C(=O)N(CC)C(=O)N23)o1 | –
51 | 37.9 | – | CCCCN1C(=O)[C@H]2Cc3c([nH]c4ccccc34)[C@H](c3ccc(CC)s3)N2C1=O | –
52 | 11.1 | – | CCc1ccc(C(=O)c2[nH]c3ccccc3c2C[C@H]2NC(=O)N(CC)C2=O)s1 | –
53 | 86.7 | 19.9 | CCc1ccc([C@H]2c3[nH]c4ccccc4c3C[C@H]3C(=O)N(C)CC(=O)N23)s1 | Ratio IC50 (Homo sapiens [3]): > 50; IC50 [4]: > 20000 nM; IC50 [5]: > 20000 nM; IC50 [6]: > 10000 nM; IC50 [7]: > 1000 nM; IC50 [8]: > 20000 nM; IC50 [9]: > 1000 nM; Ratio IC50 (Homo sapiens [10]): > 50
